ChEMBL document CHEMBL1131459, “2-Substituted (2SR)-2-amino-2-((1SR,2SR)-2-carboxycycloprop-1-yl)glycines as potent and selective antagonists of group II metabotropic glutamate receptors. 1. Effects of alkyl, arylalkyl, and diarylalkyl substitution” (J Med Chem, 1998)

Key:
[1] = Inhibitory activity for Group II Metabotropic glutamate receptor in rat forebrain membranes by using [3H]glutamate radioligand; format: cell membranes, Membrane
How it was run: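 Displacement of [³H]glutamic acid binding in rat forebrain membranes, an assay described as selective for group II mGluRs. Each compound was tested as a mixture of four isomers (two racemic diastereomers). Some values are the average of two determinations and some of three.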

[2] = biological target: T1, Metabotropic glutamate receptor 3 (Homo sapiens, UniProt Q14832); assay: Compound was tested its ability to block 1S,3R-ACPD-induced inhibition of forskolin stimulated cyclic-AMP in non-neuronal cell line expressing human Metabotropic glutamate receptor 3; Agonist; format: functional
T1 sequence (Q14832 whole entry): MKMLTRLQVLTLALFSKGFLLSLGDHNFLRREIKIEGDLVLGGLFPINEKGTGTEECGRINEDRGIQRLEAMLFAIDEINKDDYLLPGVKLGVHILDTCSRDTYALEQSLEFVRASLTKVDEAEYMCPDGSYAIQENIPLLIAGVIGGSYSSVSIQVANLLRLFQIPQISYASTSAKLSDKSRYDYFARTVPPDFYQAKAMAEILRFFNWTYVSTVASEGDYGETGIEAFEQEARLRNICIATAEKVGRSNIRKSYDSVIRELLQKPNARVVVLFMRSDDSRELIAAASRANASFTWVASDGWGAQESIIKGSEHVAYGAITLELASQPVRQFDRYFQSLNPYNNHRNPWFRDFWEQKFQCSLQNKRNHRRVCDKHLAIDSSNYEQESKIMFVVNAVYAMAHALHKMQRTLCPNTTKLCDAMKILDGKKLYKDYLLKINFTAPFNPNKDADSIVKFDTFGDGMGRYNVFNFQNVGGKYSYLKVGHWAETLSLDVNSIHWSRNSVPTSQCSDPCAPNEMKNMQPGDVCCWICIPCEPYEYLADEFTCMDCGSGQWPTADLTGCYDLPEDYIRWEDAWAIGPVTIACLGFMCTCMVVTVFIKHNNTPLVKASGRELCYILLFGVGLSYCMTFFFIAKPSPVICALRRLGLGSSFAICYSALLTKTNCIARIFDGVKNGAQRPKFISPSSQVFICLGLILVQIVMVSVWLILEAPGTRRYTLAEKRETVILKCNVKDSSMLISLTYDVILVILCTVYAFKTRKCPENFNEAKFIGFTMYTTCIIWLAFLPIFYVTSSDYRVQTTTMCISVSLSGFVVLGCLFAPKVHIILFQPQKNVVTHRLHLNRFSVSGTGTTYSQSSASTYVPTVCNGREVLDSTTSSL

[3] = biological target: T2, Metabotropic glutamate receptor 2 (Homo sapiens, UniProt Q14416); assay: Compound was tested its ability to block 1S,3R-ACPD-induced inhibition of forskolin stimulated cyclic-AMP in non-neuronal cell line expressing human Metabotropic glutamate receptor 2; Agonist; format: functional
T2 sequence (Q14416 whole entry): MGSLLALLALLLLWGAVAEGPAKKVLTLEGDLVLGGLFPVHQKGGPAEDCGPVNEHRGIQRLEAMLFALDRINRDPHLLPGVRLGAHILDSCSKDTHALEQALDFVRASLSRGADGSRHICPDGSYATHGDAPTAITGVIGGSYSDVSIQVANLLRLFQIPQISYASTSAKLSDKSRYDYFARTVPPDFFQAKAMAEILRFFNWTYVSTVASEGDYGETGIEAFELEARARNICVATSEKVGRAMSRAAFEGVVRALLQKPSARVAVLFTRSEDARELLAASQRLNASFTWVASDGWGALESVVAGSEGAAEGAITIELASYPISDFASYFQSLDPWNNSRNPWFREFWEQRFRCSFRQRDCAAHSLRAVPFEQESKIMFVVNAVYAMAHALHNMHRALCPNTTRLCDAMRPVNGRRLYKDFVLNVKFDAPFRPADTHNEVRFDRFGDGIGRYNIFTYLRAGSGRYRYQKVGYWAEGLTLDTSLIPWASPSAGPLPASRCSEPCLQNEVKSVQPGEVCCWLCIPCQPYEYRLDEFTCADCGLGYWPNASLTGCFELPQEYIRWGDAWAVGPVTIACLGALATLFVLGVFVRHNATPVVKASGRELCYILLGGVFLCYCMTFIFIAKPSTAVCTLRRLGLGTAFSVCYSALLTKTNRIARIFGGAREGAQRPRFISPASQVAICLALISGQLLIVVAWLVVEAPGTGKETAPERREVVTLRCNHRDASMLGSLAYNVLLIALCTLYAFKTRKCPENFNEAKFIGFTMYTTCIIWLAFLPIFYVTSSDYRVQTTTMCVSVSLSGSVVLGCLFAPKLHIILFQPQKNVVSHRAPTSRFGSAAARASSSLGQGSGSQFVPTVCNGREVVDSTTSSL

[4] = biological target: T1, Metabotropic glutamate receptor 3; assay: Ability to block 1S,3R-ACPD-induced inhibition of forskolin stimulated cyclic-AMP in non-neuronal cell line expressing human Metabotropic glutamate receptor 3; format: functional
[5] = biological target: T2, Metabotropic glutamate receptor 2; assay: Ability to block 1S,3R-ACPD-induced inhibition of forskolin stimulated cyclic-AMP in non-neuronal cell line expressing human Metabotropic glutamate receptor 2; format: functional

Row | IC50 [1] | IC50 [2] | IC50 [3] | IC50 [4] | IC50 [5] | SMILES
1 | 230 nM |  |  |  |  | N[C@@](CC1CCCc2ccccc21)(C(=O)O)C1C[C@@H]1C(=O)O (some centres not stated)
2 | 2800 nM |  |  |  |  | N[C@@](CCc1ccc2ccccc2c1)(C(=O)O)C1C[C@@H]1C(=O)O (some centres not stated)
3 | 630 nM |  |  |  |  | N[C@@](CC1CCOc2ccccc21)(C(=O)O)C1C[C@@H]1C(=O)O (some centres not stated)
4 | 10 nM |  |  |  |  | N[C@@](CC1c2ccccc2Oc2ccccc21)(C(=O)O)[C@H]1C[C@@H]1C(=O)O
5 | 280 nM |  |  | 1200 nM | 1400 nM | Cn1cc(CCC(N)(C(=O)O)[C@H]2C[C@@H]2C(=O)O)c2ccccc21 (some centres not stated)
6 | 320 nM |  |  | 650 nM | 850 nM | NC(CCc1ccccc1)(C(=O)O)[C@H]1C[C@@H]1C(=O)O (some centres not stated)
7 |  |  |  | 470 nM | 240 nM | NC(CCc1cccc2ccccc12)(C(=O)O)[C@H]1C[C@@H]1C(=O)O (some centres not stated)
8 | 630 nM |  |  | 550 nM | 1000 nM | NC(CCCc1ccccc1)(C(=O)O)[C@H]1C[C@@H]1C(=O)O (some centres not stated)
9 | 2300 nM |  |  | 2800 nM | 450 nM | NC(CCCCc1ccccc1)(C(=O)O)[C@H]1C[C@@H]1C(=O)O (some centres not stated)
10 | 240 nM |  |  | 280 nM | 4360 nM | N[C@@](CC(c1ccccc1)c1ccccc1)(C(=O)O)[C@H]1C[C@@H]1C(=O)O
11 | > 10000 nM |  |  |  |  | N[C@@](CC(Cc1ccccc1)Cc1ccccc1)(C(=O)O)C1C[C@@H]1C(=O)O (some centres not stated)
12 | 11200 nM |  |  |  |  | N[C@@](COc1ccccc1)(C(=O)O)C1C[C@@H]1C(=O)O (some centres not stated)
13 | > 10000 nM |  |  | > 10000 nM | > 10000 nM | N[C@@](Cc1ccccc1)(C(=O)O)C1C[C@@H]1C(=O)O (some centres not stated)
14 | 200 nM |  |  |  |  | CC(C[C@](N)(C(=O)O)C1C[C@@H]1C(=O)O)c1ccccc1 (some centres not stated)
15 | 700 nM |  |  | 1800 nM | 1600 nM | CC(C)C[C@](N)(C(=O)O)C1C[C@@H]1C(=O)O (some centres not stated)
16 | 7000 nM |  |  |  |  | N[C@@](CCCC(c1ccccc1)c1ccccc1)(C(=O)O)C1C[C@@H]1C(=O)O (some centres not stated)
17 | 19 nM |  |  |  |  | N[C@@](CC1c2ccccc2Sc2ccccc21)(C(=O)O)C1C[C@@H]1C(=O)O (some centres not stated)
18 | 7100 nM |  |  | > 10000 nM | > 10000 nM | N[C@@](CCC(c1ccccc1)c1ccccc1)(C(=O)O)C1C[C@@H]1C(=O)O (some centres not stated)
19 | > 10000 nM |  |  |  |  | N[C@](C(=O)O)(C1Cc2ccccc2C1)C1C[C@@H]1C(=O)O (some centres not stated)

More lines, now with the values behind:

Row | SMILES | IC50 [1] | IC50 [2] | IC50 [3] | IC50 [4] | IC50 [5]
20 | CCC[C@](N)(C(=O)O)C1C[C@@H]1C(=O)O (some centres not stated) | 2100 nM |  |  |  | 
21 | N[C@@](CC1CCCC1)(C(=O)O)C1C[C@@H]1C(=O)O (some centres not stated) | 1400 nM |  |  |  | 
22 | CCCCCCCC[C@](N)(C(=O)O)C1C[C@@H]1C(=O)O (some centres not stated) | 1700 nM |  |  |  | 
23 | CCCC[C@](N)(C(=O)O)C1C[C@@H]1C(=O)O (some centres not stated) | 1400 nM |  |  |  | 
24 | CCCCC[C@](N)(C(=O)O)C1C[C@@H]1C(=O)O (some centres not stated) | 1800 nM |  |  |  | 
25 | CC(C)[C@](N)(C(=O)O)C1C[C@@H]1C(=O)O (some centres not stated) | > 10000 nM |  |  |  | 
26 | N[C@@](CCC1CCCCC1)(C(=O)O)C1C[C@@H]1C(=O)O (some centres not stated) | 380 nM |  |  |  | 
27 | CC(C)CC[C@](N)(C(=O)O)C1C[C@@H]1C(=O)O (some centres not stated) | 1100 nM |  |  |  | 
28 | CC(C)CCC[C@](N)(C(=O)O)C1C[C@@H]1C(=O)O (some centres not stated) | 850 nM |  |  |  | 
29 | N[C@@H](C(=O)O)C1C[C@@H]1C(=O)O (some centres not stated) | 470 nM | Agonist | Agonist |  | 
30 | NC(CC1CCCCC1)(C(=O)O)[C@H]1C[C@@H]1C(=O)O (some centres not stated) | 230 nM |  |  | 1400 nM | 1100 nM
31 | CCC(N)(C(=O)O)[C@H]1C[C@@H]1C(=O)O (some centres not stated) | 2200 nM |  |  | 2500 nM | 6500 nM
32 | NC(CCc1ccsc1)(C(=O)O)[C@H]1C[C@@H]1C(=O)O (some centres not stated) | 210 nM |  |  | 570 nM | 1000 nM
33 | NC(CCC12CC3CC(CC(C3)C1)C2)(C(=O)O)[C@H]1C[C@@H]1C(=O)O (some centres not stated) | 200 nM |  |  | 760 nM | 240 nM
34 | C[C@](N)(C(=O)O)C1C[C@@H]1C(=O)O (some centres not stated) | 6200 nM |  |  |  | 
35 | N[C@@](CCC1CCNCC1)(C(=O)O)C1C[C@@H]1C(=O)O (some centres not stated) | > 10000 nM |  |  |  | 
36 | N[C@@](CC1CCC1)(C(=O)O)C1C[C@@H]1C(=O)O (some centres not stated) | 29500 nM |  |  | > 10000 nM | > 10000 nM
37 | N[C@@](CCC1C2CC3CC(C2)CC1C3)(C(=O)O)C1C[C@@H]1C(=O)O (some centres not stated) | 550 nM |  |  |  | 
38 | N[C@@](CCc1cccs1)(C(=O)O)C1C[C@@H]1C(=O)O (some centres not stated) | 580 nM |  |  |  | 
